Test results reported in ChEMBL document CHEMBL1147007, “Optimization of 2-aminothiazole derivatives as CCR4 antagonists” (Bioorg Med Chem Lett, 2006).

What was measured:
[1] = biological target: T1, C-C chemokine receptor type 4 (Homo sapiens, UniProt P51679); experiment: Displacement of [125I]TARC from CCR4 expressed in human CEM cell line; format: cell-based, CCRF-CEM
T1 sequence (P51679 whole entry): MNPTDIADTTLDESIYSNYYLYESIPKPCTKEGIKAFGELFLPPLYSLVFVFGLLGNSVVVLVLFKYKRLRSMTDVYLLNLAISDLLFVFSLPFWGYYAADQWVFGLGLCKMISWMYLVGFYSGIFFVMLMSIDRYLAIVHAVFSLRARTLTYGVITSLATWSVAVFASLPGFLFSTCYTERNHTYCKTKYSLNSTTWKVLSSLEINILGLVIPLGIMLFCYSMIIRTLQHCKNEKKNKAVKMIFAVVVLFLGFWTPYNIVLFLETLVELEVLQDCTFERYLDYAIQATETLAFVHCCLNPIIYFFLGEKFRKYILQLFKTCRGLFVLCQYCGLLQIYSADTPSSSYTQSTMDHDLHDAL
Method in brief: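 CEM cells at 5 · 10^6/mL in RPMI-1640 with 0.5% BSA, incubated with compound (diluted in DMSO) and [125I]TARC diluted to 100 pM in buffer, 2 h at room temperature. Bound ligand collected by filtration through GF/B filters and counted by scintillation. Values are means of three experiments (standard deviation ±30%).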

[2] = Oral bioavailability in rat at 2 mg/kg, po; format: ADME, organism-based; conditions: in vivo
Method in brief: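 Rats dosed by oral gavage at 2 mg/kg; oral bioavailability determined.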

[3] = Terminal half life in rat at 0.5 mg/kg, iv; format: ADME, organism-based; set-up: dose 0.5 mg/kg, route intravenous; conditions: in vivo
[4] = biological target: T1, C-C chemokine receptor type 4; experiment: Displacement of [125I]MDC from CCR4 expressed in human CEM cell line; format: cell-based, CCRF-CEM
[5] = Clearance in rat at 0.5 mg/kg, iv; format: ADME, organism-based; set-up: dose 0.5 mg/kg, route intravenous; conditions: in vivo

| Structure (SMILES) | IC50 [1] | also measured |
| --- | --- | --- |
| NCc1csc(Nc2cccc3ccccc23)n1 | > 25000 nM | – |
| CC(C)(C)c1ccc(-c2csc(Nc3cccc4ccccc34)n2)cc1 | 900 nM | – |
| CC(C)c1csc(Cc2cccc3ccccc23)n1 | > 25000 nM | – |
| CC(C)(C)c1csc(Nc2cccc3cccnc23)n1 | > 25000 nM | – |
| CC(C)(C)c1csc(Nc2ccccc2)n1 | 4500 nM | – |
| Cc1cccc(Nc2cc(CN(Cc3ccccc3C(F)(F)F)CC3CCCCC3)no2)c1C | 12100 nM | – |
| CCNCc1csc(Nc2cccc3ccccc23)n1 | 1000 nM | – |
| CC(C)(C)c1csc(Nc2cccc3[nH]ccc23)n1 | 490 nM | – |
| Cc1csc(N(C)c2cccc3ccccc23)n1 | > 25000 nM | – |
| Cc1cccc(Nc2cc(CN(Cc3ccccc3C(F)(F)F)CC3CCCCC3)n[nH]2)c1C | > 25000 nM | – |
| c1ccc(-c2csc(Nc3cccc4ccccc34)n2)cc1 | 5500 nM | – |
| CC(C)(C)c1ccnc(Nc2cccc3ccccc23)n1 | > 25000 nM | – |
| CC(C)(C)c1csc(Nc2cccc3cnccc23)n1 | 1500 nM | – |
| Cc1ccccc1Nc1nc(C(C)(C)C)cs1 | 900 nM | – |
| Cc1csc(Nc2cccc3ccccc23)n1 | 1700 nM | bioavailability [2]: 2%; half-life [3]: 0.4 h; IC50 [4]: 3000 nM; clearance [5]: 70 mL/min/kg |
| Cc1cccc(Nc2nc(C(C)(C)C)cs2)c1 | 2000 nM | – |
| CCN(CC)Cc1csc(Nc2cccc3ccccc23)n1 | 800 nM | – |

The next compounds have a lower IC50 [1] than those just listed; values first:

| IC50 [1] | Structure (SMILES) | also measured |
| --- | --- | --- |
| 440 nM | CC(C)c1ccccc1Nc1nc(C(C)(C)C)cs1 | – |
| 370 nM | Cc1cccc(Nc2cc(CN(Cc3ccccc3C(F)(F)F)CC3CCCCC3)nn2C)c1C | – |
| 340 nM | Cc1cccc(Nc2cccc(CN(Cc3ccccc3C(F)(F)F)CC3CCCCC3)n2)c1C | – |
| 300 nM | CC(C)(C)c1csc(Nc2cccc3ncccc23)n1 | – |
| 260 nM | Cc1cccc(Nc2nc(C(C)(C)C)cs2)c1C | – |
| 220 nM | CC(C)(C)Cc1csc(Nc2cccc3ccccc23)n1 | – |
| 210 nM | CC(C)(C)c1csc(Nc2cccc3c2CCCC3)n1 | – |
| 210 nM | CCn1ccc2c(Nc3nc(C(C)(C)C)cs3)cccc21 | – |
| 170 nM | CC(C)c1csc(Nc2cccc3ccccc23)n1 | – |
| 80 nM | CC(C)(C)c1coc(Nc2cccc3ccccc23)n1 | – |
| 80 nM | CC(C)(C)c1csc(Nc2cccc3ccccc23)n1 | – |
| 45 nM | CC(C)CN(Cc1csc(Nc2cccc3ccccc23)n1)CC(C)C | – |
| 37 nM | Cn1ccc2c(Nc3nc(C(C)(C)C)cs3)cccc21 | – |
| 18 nM | c1ccc2c(Nc3nc(CN(CC4CCCCC4)CC4CCCCC4)cs3)cccc2c1 | bioavailability [2]: 63%; half-life [3]: 3.6 h; IC50 [4]: 31 nM; clearance [5]: 17.8 mL/min/kg |
| 14 nM | FC(F)(F)c1ccccc1CN(Cc1csc(Nc2cccc3ccccc23)n1)CC1CCCCC1 | – |
